Source: ChEMBL document CHEMBL1155808, “Antitumor activity of bis-indole derivatives” (J Med Chem, 2008)
Activity calls are given as the source filed them. The rule behind the calls is not given here.

How the values were obtained:
[1] = Cytotoxicity against human Non-small cell lung carcinoma cells; assay type: functional
How it was run: (§1)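 NCI 60-cell-line human tumour screen, with subpanels for leukemia, melanoma, lung, colon, kidney, ovary, breast, prostate and CNS. Compounds were dissolved in DMSO and tested at five ten-fold dilutions, highest 10^-4 M (10^-3 M for some). Endpoints were GI50, TGI and LC50, reported as negative log molar. Some compounds were assayed once, others two or three times.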

[2] = Cytotoxicity against human colon cancer cells; assay type: functional; details: Cancer cell lines; how it was run: as §1
[3] = Cytotoxicity against human central nervous system cancer cells; assay type: functional; details: Cancer cell lines; how it was run: as §1
[4] = Cytotoxicity against human melanoma cells; assay type: functional; details: Melanoma cell
[5] = Cytotoxicity against human ovarian cancer cells; assay type: functional; details: Cancer cell lines
[6] = Cytotoxicity against human renal cancer cells; assay type: functional; details: Cancer cell lines; how it was run: as §1
[7] = Cytotoxicity against human prostate cancer cells; assay type: functional; details: Cancer cell lines; how it was run: as §1
[8] = Cytotoxicity against human breast cancer cells; assay type: functional; details: Cancer cell lines
How it was run: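 MTT cytotoxicity assay in breast cancer cell lines; proliferation expressed as percent growth inhibition relative to vehicle-treated control cells; IC50 reported.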

[9] = Cytotoxicity against human leukemia cells; assay type: functional; details: Leukemia cell; how it was run: as §1
[10] = Inhibition of plasma membrane electron transport pathway in mitochondrial gene-knockout human HL60p'0 cells by WST1 reduction assay
How it was run: (§2)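 Cells at 10^5 per well in 0.1 ml pretreated 30 min with compound in DMSO (<0.1% final), then WST-1/mPMS added (final 500 µM and 20 µM); WST-1 reduction followed in real time at 450 nm; averages ± S.E.M. of four independent experiments.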

[11] = Inhibition of plasma membrane electron transport pathway in human HL60 cells by WST1 reduction assay; assay type: cell-based; details: HL-60; how it was run: as §2
[12] = Inhibition of plasma membrane electron transport pathway in human B1647 cells by WST1 reduction assay; assay type: cell-based; how it was run: as §2
[13] = Inhibition of plasma membrane electron transport pathway in human HEL cells by WST1 reduction assay; assay type: cell-based; how it was run: as §2
[14] = Inhibition of plasma membrane electron transport pathway in human Mo7e cells by WST1 reduction assay; assay type: cell-based; how it was run: as §2
B1647 = experiment: Antiproliferative activity against human B1647 cells after 48 hrs by MTT assay; assay type: functional, cell-based
HEL = experiment: Antiproliferative activity against human HEL cells after 48 hrs by MTT assay; assay type: functional, cell-based
Mo7e = experiment: Antiproliferative activity against human Mo7e cells after 48 hrs by MTT assay; assay type: functional, cell-based
Mus musculus [15] = experiment: Toxicity in ip dosed mouse assessed as maximum tolerated dose after 14 days; assay type: organism-based; details: in vivo, 336 h
How it was run: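 Mice received a single i.p. injection of 400 mg/kg. If the animal survived 14 days, MTD was 400 mg/kg. If it died, the dose was lowered to 200 mg/kg and then halved repeatedly until a tolerated dose was found, which was taken as the MTD.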

Mus musculus [16] = experiment: Toxicity in human HL60(TB) cells xenografted mouse assessed as mean net weight loss at 200 mg/kg, ip dosed as Q4Dx3, day 7 schedule measured on day 14; assay type: organism-based; design: dose 200 mg/kg, route intraperitoneal; details: in vivo
Mus musculus [17] = experiment: Toxicity in human HL60(TB) cells xenografted mouse assessed as mean net weight loss at 134 mg/kg, ip dosed as Q4Dx3, day 7 schedule measured on day 14; assay type: organism-based; design: dose 134 mg/kg, route intraperitoneal; details: in vivo
Mus musculus [18] = experiment: Toxicity in human HL60(TB) cells xenografted mouse assessed as mean net weight loss at 90 mg/kg, ip dosed as Q4Dx3, day 7 schedule measured on day 22; assay type: organism-based; design: dose 90 mg/kg, route intraperitoneal; details: in vivo
Mus musculus [19] = experiment: Toxicity in human HL60(TB) cells xenografted mouse assessed as drug induced death at 200 mg/kg, ip dosed as Q4Dx3, day 7 schedule measured on day 14; assay type: organism-based; design: dose 200 mg/kg, route intraperitoneal; details: in vivo
Mus musculus [20] = experiment: Toxicity in human HL60(TB) cells xenografted mouse assessed as drug induced death at 134 mg/kg, ip dosed as Q4Dx3, day 7 schedule measured on day 14; assay type: organism-based; design: dose 134 mg/kg, route intraperitoneal; details: in vivo
Mus musculus [21] = experiment: Toxicity in human HL60(TB) cells xenografted mouse assessed as drug induced death at 90 mg/kg, ip dosed as Q4Dx3, day 7 schedule measured on day 22; assay type: organism-based; design: dose 90 mg/kg, route intraperitoneal; details: in vivo
[22] = Antitumor activity against human HL60(TB) cells xenografted in mouse assessed as effect on tumor growth at 200 mg/kg, ip dosed as Q4Dx3, day 7 schedule measured on day 19 relative to control; assay type: functional, HL-60(TB); details: route intraperitoneal
[23] = Antitumor activity against human HL60(TB) cells xenografted in mouse assessed as effect on tumor growth at 134 mg/kg, ip dosed as Q4Dx3, day 7 schedule measured on day 19 relative to control; assay type: functional, HL-60(TB); details: route intraperitoneal
[24] = Antitumor activity against human HL60(TB) cells xenografted in mouse assessed as tumor growth delay at 90 mg/kg, ip dosed as Q4Dx3, day 7 schedule day 7 schedule measured on day 19 relative to control; assay type: functional, HL-60(TB); details: route intraperitoneal
[25] = Antitumor activity against human HL60(TB) cells xenografted in mouse assessed as tumor growth delay at 200 mg/kg, ip dosed as Q4Dx3, day 7 schedule relative to control; assay type: functional, HL-60(TB); details: route intraperitoneal
[26] = Antitumor activity against human HL60(TB) cells xenografted in mouse assessed as tumor growth delay at 134 mg/kg, ip dosed as Q4Dx3, day 7 schedule relative to control; assay type: functional, HL-60(TB); details: route intraperitoneal
[27] = Antitumor activity against human HL60(TB) cells xenografted in mouse assessed as tumor growth delay at 90 mg/kg, ip dosed as Q4Dx3, day 7 schedule relative to control; assay type: functional, HL-60(TB); details: route intraperitoneal
[28] = Antitumor activity against human HL60(TB) cells xenografted in mouse assessed as net log cell kill at 200 mg/kg, ip dosed as Q4Dx3, day 7 schedule relative to control; assay type: functional, HL-60(TB); details: route intraperitoneal
[29] = Antitumor activity against human HL60(TB) cells xenografted in mouse assessed as net log cell kill at 134 mg/kg, ip dosed as Q4Dx3, day 7 schedule relative to control; assay type: functional, HL-60(TB); details: route intraperitoneal
[30] = Antitumor activity against human HL60(TB) cells xenografted in mouse assessed as net log cell kill at 90 mg/kg, ip dosed as Q4Dx3, day 7 schedule relative to control; assay type: functional, HL-60(TB); details: route intraperitoneal
[31] = read-out: pLC50 (the source's name) (converted)

COc1ccc2c(c1)/C(=C\c1cccc(/C=C3/C(=O)Nc4ccc(OC)cc43)n1)C(=O)N2
GI50 [1]: 1.7 µM | CC50 [1, 31]: 43.7 µM | TGI ([1]; read-out: pTGI (converted)): 10.7 µM | GI50 [2]: 0.794 µM | CC50 [2, 31]: 30.9 µM | TGI ([2]; read-out: pTGI (converted)): 4.68 µM | GI50 [3]: 1.62 µM | CC50 [3, 31]: 63.1 µM | TGI ([3]; read-out: pTGI (converted)): 12.9 µM | GI50 [4]: 0.891 µM | CC50 [4, 31]: 13.5 µM | GI50 [5]: 1.12 µM | CC50 [5, 31]: 46.8 µM | TGI ([5]; read-out: pTGI (converted)): 9.33 µM | GI50 [6]: 1.45 µM | CC50 [6, 31]: 24 µM | TGI ([6]; read-out: pTGI (converted)): 4.27 µM | GI50 [7]: 1.66 µM | CC50 [7, 31]: 69.2 µM | TGI ([7]; read-out: pTGI (converted)): 9.33 µM | GI50 [8]: 1.48 µM | CC50 [8, 31]: 81.3 µM | TGI ([8]; read-out: pTGI (converted)): 14.8 µM | GI50 [9]: 0.617 µM | CC50 [9, 31]: 57.5 µM | TGI ([9]; read-out: pTGI (converted)): 3.8 µM | IC50 [10]: > 117 µM | IC50 [11]: > 117 µM | IC50 [12]: 30 µM | IC50 [13]: 30 µM | IC50 [14]: 30 µM | Activity (B1647): Active | Activity (HEL): Active | Activity (Mo7e): Active | MTD (Mus musculus [15]): 400 mg/kg | Activity (Mus musculus [16]): 10% | Activity (Mus musculus [17]): 6.4% | Activity (Mus musculus [18]): 9.1% | Activity (Mus musculus [19]): Non-toxic | Activity (Mus musculus [20]): Non-toxic | Activity (Mus musculus [21]): Non-toxic | T/C [22]: 90% | T/C [23]: 6.4% | T/C [24]: 138% | Activity [25]: 48% | Activity [26]: -17% | Activity [27]: 25% | LCK [28]: -0.8 | LCK [29]: -1.8 | LCK [30]: -1.1
